{
  "source": "ChEMBL document CHEMBL4513216",
  "about": "“Probing the Open Global Health Chemical Diversity Library for Multistage-Active Starting Points for Next-Generation Antimalarials” (ACS Infect Dis, 2020)",
  "data": [
    {"experiment": "Toxicity liver stage against HepG2, at 10uM", "assay_type": "cell-based", "set-up": "test concentration 10 uM, cell line HepG2-A16-CD81EGFP", "details": "human, HepG2-A16-CD81EGFP cells; read-out: INHIBITION", "how_it_was_run": "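Uninfected HepG2-A16-CD81EGFP cells, 3 × 10^3 per well, 1536-well, plated on prespotted compound at 10 μM final, parasite-free screening media added to match infected plates; puromycin 10 μM positive, DMSO 0.5% negative; run in parallel with 48 h PbLuc assay at 37 °C, 5% CO2; viability by CellTiter-Glo luminescence, normalized to controls.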", "units": {"cytotoxicity at 10 µM": "%"}, "values": [
      {"smiles": "O=C1CO[C@H]2CN(C3CCOCC3)C[C@H]2N1Cc1ccc(F)cc1", "cytotoxicity at 10 µM": -6.35},
      {"smiles": "Cc1ccc(S(=O)(=O)Cc2noc([C@@H]3C[C@@H](O)CN3C)n2)cc1", "cytotoxicity at 10 µM": 0.847},
      {"smiles": "COc1coc(C(=O)Nc2nc(C)cs2)cc1=O", "cytotoxicity at 10 µM": -3.96},
      {"smiles": "COc1cccc(CNC(=O)c2cc(C)nc(N3CCCCC3)n2)c1", "cytotoxicity at 10 µM": 20},
      {"smiles": "O=C(Nc1cc(-c2ccncc2)no1)C1CCC1", "cytotoxicity at 10 µM": -12.6},
      {"smiles": "Cc1ccsc1C(=O)NCc1ccnc(C2CCCOC2)n1", "note": "(configuration not stated)", "cytotoxicity at 10 µM": -23.6},
      {"smiles": "Cn1cnc(CN2Cc3nccn3CC2c2ccccc2)c1", "note": "(configuration not stated)", "cytotoxicity at 10 µM": 2.98},
      {"smiles": "CCn1ncc(S(=O)(=O)N[C@@H]2CC[C@@H](n3ccnc3C)[C@@H]2O)c1C", "cytotoxicity at 10 µM": 3.65},
      {"smiles": "Cc1c[nH]nc1C1CCCN(c2cnccn2)C1", "note": "(configuration not stated)", "cytotoxicity at 10 µM": 8.75},
      {"smiles": "COc1cccc(C(=O)N2C[C@@H](c3ccccc3)[C@@H]3NCCCC[C@@H]32)c1", "cytotoxicity at 10 µM": -14.1},
      {"smiles": "O=C(c1ccco1)N1CCC(n2nc(-c3cccs3)ccc2=O)CC1", "cytotoxicity at 10 µM": -32.3},
      {"smiles": "Cc1ccc(-c2nnc(CCC(=O)N3CCCC3c3ccc[nH]3)o2)cc1", "note": "(configuration not stated)", "cytotoxicity at 10 µM": -1.31},
      {"smiles": "CC(C)N(C)C(=O)C1CSCN1S(=O)(=O)c1cc(Cl)ccc1Cl", "note": "(configuration not stated)", "cytotoxicity at 10 µM": -1.57},
      {"smiles": "O=C(COC1CCOC1)N(CC(F)F)c1cccc(Cl)c1", "note": "(configuration not stated)", "cytotoxicity at 10 µM": 3.44},
      {"smiles": "N#Cc1ccc(CN2CCc3sccc3C2)c(F)c1", "cytotoxicity at 10 µM": -5.13},
      {"smiles": "OCCC1CCN(c2ccnc3ccsc23)C1", "note": "(configuration not stated)", "cytotoxicity at 10 µM": 2.35},
      {"smiles": "Cn1cc(CC(=O)N2CCCC(c3ccn[nH]3)C2)cn1", "note": "(configuration not stated)", "cytotoxicity at 10 µM": -4.89},
      {"smiles": "CCCNc1nnc(S(=O)(=O)CCOCC)s1", "cytotoxicity at 10 µM": 5.96},
      {"smiles": "CC(C)COc1cncc(N2CCCC(CC(N)=O)C2)n1", "note": "(configuration not stated)", "cytotoxicity at 10 µM": -1.67},
      {"smiles": "CCN(C(=O)Cn1cc(Cl)cn1)c1ccccc1", "cytotoxicity at 10 µM": -8.01},
      {"smiles": "CN(CC(=O)NCC(O)c1cccc(F)c1)C(=O)OC(C)(C)C", "note": "(configuration not stated)", "cytotoxicity at 10 µM": 1.2},
      {"smiles": "COc1ccc(Br)cc1CN(C)C(C)c1nc(C)no1", "note": "(configuration not stated)", "cytotoxicity at 10 µM": -4.02},
      {"smiles": "NC(=O)C(Nc1ccc(Cl)cc1)c1ccc(F)cc1", "note": "(configuration not stated)", "cytotoxicity at 10 µM": -0.82},
      {"smiles": "COc1ccccc1C1(C(=O)N2CCN(CC(C)O)CC2)CC1", "note": "(configuration not stated)", "cytotoxicity at 10 µM": -3.51},
      {"smiles": "c1ccc(Cc2noc(CN3CCCCC3C3OCCO3)n2)cc1", "note": "(configuration not stated)", "cytotoxicity at 10 µM": -2.62},
      {"smiles": "Cc1noc(Cl)c1CC(=O)NCCOc1ccc(F)cc1F", "cytotoxicity at 10 µM": -2.64},
      {"smiles": "Cc1nn(C(C)C)c(C)c1NC(=O)c1ccc(F)cc1", "cytotoxicity at 10 µM": -2.27},
      {"smiles": "COCc1nc(C(=O)N(Cc2ccccc2)CC(C)C(=O)O)cs1", "note": "(configuration not stated)", "cytotoxicity at 10 µM": 4},
      {"smiles": "C=C(C)CN(CC)S(=O)(=O)c1cccc(F)c1C#N", "cytotoxicity at 10 µM": -6.03},
      {"smiles": "CC(C)(C)n1nc(C(=O)NC2CCN(CC(N)=O)CC2)cc1C1CC1", "cytotoxicity at 10 µM": 0.196},
      {"smiles": "Cc1cc(NC2CCN(c3ccccc3)C2)n2ncnc2n1", "note": "(configuration not stated)", "cytotoxicity at 10 µM": 14.7},
      {"smiles": "CCCOc1ccc(NC(=O)NCCC(=O)N(C)C)cc1Cl", "cytotoxicity at 10 µM": -10.9},
      {"smiles": "O=C(Cc1cccs1)NC1CCN(c2cccc(F)c2)CC1", "cytotoxicity at 10 µM": -24.2},
      {"smiles": "Cc1cc(N2CCC(N(C)C(=O)Nc3ccccc3)CC2)nc(C)n1", "cytotoxicity at 10 µM": -19.4},
      {"smiles": "CCCOc1c(CNC2CCSC2)cccc1OC", "note": "(configuration not stated)", "cytotoxicity at 10 µM": 4.36},
      {"smiles": "O=C1CCCN1CCN1CC=C(c2cnn(C3CCS(=O)(=O)C3)c2)CC1", "note": "(configuration not stated)", "cytotoxicity at 10 µM": -0.36},
      {"smiles": "COc1c(F)cc(CN2CCC3(CC2)CN(C)C(=O)O3)cc1Cl", "cytotoxicity at 10 µM": 8.08},
      {"smiles": "Cc1cc(C2CCCN2C(=O)CN2C(=O)OC(C)(C)C2=O)on1", "note": "(configuration not stated)", "cytotoxicity at 10 µM": -14.1},
      {"smiles": "Cc1ccc(N2CCN(C(=O)[C@@H]3CCC(=O)N3)CC2=O)cc1", "cytotoxicity at 10 µM": -4.18},
      {"smiles": "Cc1ccc([C@H]2CN(CCO)C[C@@H]2NC(=O)CN2CCCCC2=O)o1", "cytotoxicity at 10 µM": 2.1},
      {"smiles": "COc1cccc(Cn2cc(C3=CCN(CCO)CC3)cn2)c1", "cytotoxicity at 10 µM": -10.2},
      {"smiles": "CC(=O)c1cc(CC(=O)N2CCN(S(=O)(=O)c3ccccc3)CC2)cs1", "cytotoxicity at 10 µM": -0.943},
      {"smiles": "Cc1cc(C(=O)N2CCCCC2c2nc3cc(F)ccc3[nH]2)no1", "note": "(configuration not stated)", "cytotoxicity at 10 µM": 19.6},
      {"smiles": "Cc1nc(C2CCN(CC(=O)NC3CC3)CC2)cc(N2CCOCC2)n1", "cytotoxicity at 10 µM": 2.39},
      {"smiles": "c1ccc(Cn2cccn2)c(CN2CCC3(CCCNC3)C2)c1", "note": "(configuration not stated)", "cytotoxicity at 10 µM": -13},
      {"smiles": "CCC(C(=O)N(C)Cc1cc(-c2ccccc2)n[nH]1)n1cccn1", "note": "(configuration not stated)", "cytotoxicity at 10 µM": -7.35},
      {"smiles": "Cc1cc(N2CCN(Cc3nccn3C)CC2)cc(C)n1", "cytotoxicity at 10 µM": 15.7},
      {"smiles": "Cc1nc[nH]c1-c1nc2cc(S(=O)(=O)N3CCCC3)ccc2n1C", "cytotoxicity at 10 µM": -14.2},
      {"smiles": "O=C(NCCc1ccco1)Nc1cc(C(F)(F)F)c[nH]c1=O", "cytotoxicity at 10 µM": -12.3},
      {"smiles": "N#Cc1cc(F)ccc1CN1CCCCC1Cn1cccn1", "note": "(configuration not stated)", "cytotoxicity at 10 µM": -2.93},
      {"smiles": "Cc1cc(NC(=O)CN2CCCC2c2c(C)nn(C)c2C)on1", "note": "(configuration not stated)", "cytotoxicity at 10 µM": -2.9},
      {"smiles": "Cc1cc(CN2CCN(C(=O)CCCc3nc(C(C)C)no3)CC2)on1", "cytotoxicity at 10 µM": -9.05},
      {"smiles": "COc1cccc(CC(=O)N2CCCC(n3nc(C)cc3C)C2)c1", "note": "(configuration not stated)", "cytotoxicity at 10 µM": 0.441},
      {"smiles": "Cc1cccc(C(=O)N2CCCC(c3noc(C)n3)C2)n1", "note": "(configuration not stated)", "cytotoxicity at 10 µM": -19.9},
      {"smiles": "CCc1c(C(=O)NCC2CCS(=O)(=O)C2)cnn1-c1ccccc1", "note": "(configuration not stated)", "cytotoxicity at 10 µM": -8.22},
      {"smiles": "CC(C)c1nnc2n1CCN(CCS(=O)(=O)c1ccccc1)C2", "cytotoxicity at 10 µM": -8.22},
      {"smiles": "CC(C)c1nnc2n1CCN(C(=O)c1ccc(N(C)C)nn1)C2", "cytotoxicity at 10 µM": -9.86},
      {"smiles": "c1ccc(Cn2ccnc2CNCC2CCCN2c2cccnn2)cc1", "note": "(configuration not stated)", "cytotoxicity at 10 µM": -9.86},
      {"smiles": "Cc1nc(C)n(CC2CCCN(Cc3cn4c(C)cccc4n3)C2)n1", "note": "(configuration not stated)", "cytotoxicity at 10 µM": -6.01},
      {"smiles": "Cc1cnn(CC2CCCCN2CCCS(C)(=O)=O)c1", "note": "(configuration not stated)", "cytotoxicity at 10 µM": -10.1},
      {"smiles": "COc1ccc(CC(=O)N2CCCC(n3cccn3)C2)cc1F", "note": "(configuration not stated)", "cytotoxicity at 10 µM": -4.62},
      {"smiles": "O=C(NCCCN1CCc2ccccc2C1)c1ccccc1Br", "cytotoxicity at 10 µM": -10.2},
      {"smiles": "COc1cc(C(=O)NC(CC(=O)O)c2cccs2)cc(OC)c1C", "note": "(configuration not stated)", "cytotoxicity at 10 µM": -19.1},
      {"smiles": "COc1ccc(COCC(O)CNC(=O)c2cc(C)no2)cc1", "note": "(configuration not stated)", "cytotoxicity at 10 µM": 0.742},
      {"smiles": "Cc1cc(C)n(CC2CCCN2CC(=O)N(C)Cc2ccco2)n1", "note": "(configuration not stated)", "cytotoxicity at 10 µM": -12.2},
      {"smiles": "COC1CCN(C(=O)CCc2c(C)nc3ccnn3c2C)CC1", "cytotoxicity at 10 µM": -5.72},
      {"smiles": "CC(C)(O)CN1CCN(C(=O)c2sccc2C2CC2)CC1", "cytotoxicity at 10 µM": 5.37},
      {"smiles": "CCc1nc(CN2CCN(C(=O)CCc3ccccc3)CC2)cs1", "cytotoxicity at 10 µM": 5.25},
      {"smiles": "CCn1cnnc1CNC(=O)N1CCCN(C(C)=O)CC1", "cytotoxicity at 10 µM": 1.18},
      {"smiles": "CN(C)C1CCN(C(=O)c2ccnn2-c2ccc3ccccn23)CC1", "cytotoxicity at 10 µM": -114},
      {"smiles": "O=C(c1ccco1)N1C[C@@H]2CN(c3ccccn3)C[C@@H]2C1", "cytotoxicity at 10 µM": -1.27},
      {"smiles": "CC(C)C(=O)N1CCN(Cc2ccccn2)CC2(CC(=O)N(C)C2)C1", "note": "(configuration not stated)", "cytotoxicity at 10 µM": 0.0515},
      {"smiles": "O=C(c1ccoc1)N1CC[C@H]2OCC[C@@]2(COc2ncccc2F)C1", "cytotoxicity at 10 µM": -9.31},
      {"smiles": "Cc1noc([C@@H]2C[C@H]3CN(Cc4cc(C)on4)C[C@H]3O2)n1", "cytotoxicity at 10 µM": -9.33},
      {"smiles": "Cc1nn(C(C)C)c(C)c1CN1CCN(C2CCCCC2)C(=O)C1", "cytotoxicity at 10 µM": 6.63},
      {"smiles": "c1coc(CN2CCCC3(COCCN(Cc4c[nH]nn4)C3)C2)c1", "note": "(configuration not stated)", "cytotoxicity at 10 µM": -12.2},
      {"smiles": "CC(=O)NCC(=O)N1CC[C@H](OCC2CC2)[C@@H]1Cc1cccnc1", "cytotoxicity at 10 µM": -1.99},
      {"smiles": "Cc1sc(CN)nc1-c1ccc(Cl)cc1", "cytotoxicity at 10 µM": -3.07},
      {"smiles": "O=c1c2sccc2nc2n1CCN(Cc1ccsc1)CC2", "cytotoxicity at 10 µM": -25.4},
      {"smiles": "Cc1nc(N2CCOCC2)nc2c1CCN(Cc1cccnc1)CC2", "cytotoxicity at 10 µM": -0.368},
      {"smiles": "CC(C)N(C)Cc1cncc2c1CCN(Cc1cccs1)C2", "cytotoxicity at 10 µM": -112},
      {"smiles": "NC(=O)NCC(=O)N1C[C@@H]2CC[C@H]1CN(Cc1ccccc1)C2", "cytotoxicity at 10 µM": -13.4}
    ]}
  ]
}
